# In ChEMBL document CHEMBL3813647, “Discovery of an Orally Active and Liver-Targeted Prodrug of 5-Fluoro-2'-Deoxyuridine for the Treatment of Hepatocellular Carcinoma” (J Med Chem, 2016):
# Key:
# [1] = Cytotoxicity against human SMMC7721 cells assessed as reduction in cell viability after 72 hrs by MTT assay; assay type: functional, cell-based; conditions: SMMC-7721, 72 h
# In short: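 Cells in RPMI-1640 with 10% FBS, seeded at 4 × 10³ per well and attached for 24 h. Compound (DMSO ≤0.5% final) added for 72 h at 37 °C, 5% CO2. Viability read by MTT. IC50 set against 0.5% DMSO-treated cells taken as 100% viable. Mean of two independent experiments, each run in triplicate.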
# Liver [2] = experiment: Drug metabolism in phenobarbital/beta-napthoflavone treated Sprague-Dawley rat liver S9 fraction assessed as prodrug activation at 50 uM preincubated for 5 mins followed by NADPH addition measured up to 60 mins by HPLC-MS/MS analysis; assay type: ADME, subcellular; conditions: s9, 1 h
# In short: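 S9 prepared from livers of Sprague-Dawley rats dosed i.g. with phenobarbital/β-naphthoflavone for 3 days. Incubation: 100 mM KH2PO4 pH 7.4, 5 mg/mL S9, compound at 50 μM, 5 min preincubation at 37 °C, then 2 mM NADPH. Samples at 0–60 min, MeOH extraction, FdUMP (m/z 325→129) measured by HPLC-MS/MS. Triplicate.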
# [3] = Half life in rat plasma by HPLC analysis; assay type: ADME, cell-free
# In short: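 Rat plasma, 37 °C. Compound added from a 2.5 mM stock, sampled at 0–24 h, quenched with MeOH. Analyzed by HPLC-UV at 267 nm (C8 column, MeOH:H2O 68:32). Triplicate samples.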
# Liver [4] = experiment: Cmax in Sprague-Dawley rat liver assessed as FdUMP formation at 49.87 mg/kg administered through oral gavage measured up to 24 hrs by HPLC-MS/MS analysis; assay type: ADME, organism-based; parameters: dose 49.87 mg/kg, route oral; conditions: in vivo
# In short: (§1)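 Male Sprague-Dawley rats (220 ± 20 g), single gavage of 0.096 mmol/kg. FDUR was dosed in H2O; the prodrugs were dosed in 20% hydroxypropyl-β-cyclodextrin. n = 3 per time point, sampled at 0.25–24 h. Plasma (EDTA-K2, cardiac puncture) and freeze-clamped liver were homogenized in 20 mM EDTA-K2/70% MeOH. Analytes measured by HPLC-MS/MS in ESI negative mode.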
# Plasma [5] = experiment: AUC (infinity) in Sprague-Dawley rat plasma assessed as FDUR formation at 49.87 mg/kg administered through oral gavage measured up to 24 hrs by HPLC-MS/MS analysis; assay type: ADME, organism-based; parameters: dose 49.87 mg/kg, route oral, time infinity; conditions: in vivo; in short: as §1
# Plasma [6] = experiment: Cmax in Sprague-Dawley rat plasma assessed as 5-FU formation at 49.87 mg/kg administered through oral gavage measured up to 24 hrs by HPLC-MS/MS analysis; assay type: ADME, organism-based; parameters: dose 49.87 mg/kg, route oral; conditions: in vivo; in short: as §1
# [7] = Ratio of FdUMP AUC (infinity) in Sprague-Dawley rat liver to FDUR AUC (infinity) in Sprague-Dawley rat plasma at 49.87 mg/kg administered through oral gavage; assay type: ADME, organism-based; conditions: in vivo
# In short: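 Male Sprague-Dawley rats (220 20 g), single gavage of 0.096 mmol/kg prodrug in 20% hydroxypropyl-β-cyclodextrin. Blood by cardiac puncture under isoflurane and liver at 0.25–24 h, n = 3 per time point. Liver freeze-clamped and homogenized in 20 mM EDTA-K2/70% MeOH. FdUMP (liver) and FDUR (plasma) by HPLC-MS/MS, negative ESI. Index = AUC(inf) liver FdUMP / AUC(inf) plasma FDUR.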
# Liver [8] = experiment: AUC (infinity) in Sprague-Dawley rat liver assessed as FDUR formation at 49.87 mg/kg administered through oral gavage measured up to 24 hrs by HPLC-MS/MS analysis; assay type: ADME, organism-based; parameters: dose 49.87 mg/kg, route oral, time infinity; conditions: in vivo; in short: as §1
# Plasma [9] = experiment: Cmax in Sprague-Dawley rat plasma assessed as FDUR formation at 49.87 mg/kg administered through oral gavage measured up to 24 hrs by HPLC-MS/MS analysis; assay type: ADME, organism-based; parameters: dose 49.87 mg/kg, route oral; conditions: in vivo; in short: as §1
# Liver [10] = experiment: AUC (infinity) in Sprague-Dawley rat liver assessed as FdUMP formation at 49.87 mg/kg administered through oral gavage measured up to 24 hrs by HPLC-MS/MS analysis; assay type: ADME, organism-based; parameters: dose 49.87 mg/kg, time infinity, route oral; conditions: in vivo; in short: as §1
# Liver [11] = experiment: Cmax in Sprague-Dawley rat liver assessed as FDUR formation at 49.87 mg/kg administered through oral gavage measured up to 24 hrs by HPLC-MS/MS analysis; assay type: ADME, organism-based; parameters: dose 49.87 mg/kg, route oral; conditions: in vivo; in short: as §1
SMILES,Drug metabolism (Liver [2]) [nmol/min/mg],half-life [3] [h],IC50 [1] [µM],other results
O=c1[nH]c(=O)n([C@H]2C[C@H](O)[C@@H](COP(=O)(NCc3ccccc3)OCc3cccc(Br)c3)O2)cc1F (some centres undefined),32.8,> 24,225,–
O=c1[nH]c(=O)n([C@H]2C[C@H](O)[C@@H](COP(=O)(NCc3ccccc3)OCc3ccccc3)O2)cc1F (some centres undefined),17.4,> 24,365,–
O=c1[nH]c(=O)n([C@H]2C[C@H](O)[C@@H](COP(=O)(NCc3ccccc3)OCc3cccc(Cl)c3)O2)cc1F (some centres undefined),22.6,> 24,206,–
O=c1[nH]c(=O)n([C@H]2C[C@H](O)[C@@H](COP(=O)(NCc3ccccc3)OCc3ccc([N+](=O)[O-])cc3)O2)cc1F (some centres undefined),40,> 24,> 1000,–
COc1cccc(COP(=O)(NCc2ccccc2)OC[C@H]2O[C@@H](n3cc(F)c(=O)[nH]c3=O)C[C@@H]2O)c1 (some centres undefined),118.7,> 24,386,–

# More lines, main results first:
Drug metabolism (Liver [2]) [nmol/min/mg],half-life [3] [h],SMILES,IC50 [1] [µM],other results
44.7,> 24,O=c1[nH]c(=O)n([C@H]2C[C@H](O)[C@@H](COP(=O)(NCc3ccccc3)OCc3ccccc3[N+](=O)[O-])O2)cc1F (some centres undefined),> 500,–
49.4,> 24,Cc1cccc(COP(=O)(NCc2ccccc2)OC[C@H]2O[C@@H](n3cc(F)c(=O)[nH]c3=O)C[C@@H]2O)c1 (some centres undefined),139,–
58.4,> 24,Cc1ccccc1COP(=O)(NCc1ccccc1)OC[C@H]1O[C@@H](n2cc(F)c(=O)[nH]c2=O)C[C@@H]1O (some centres undefined),18.6,Cmax (Liver [4]): 55 ng/g; AUC (Plasma [5]): 41 ng·h/mL; Cmax (Plasma [6]): 14 ng/mL; Ratio AUC [7]: < 3.8; AUC (Liver [8]): 838 ng·h/g; Cmax (Plasma [9]): 40 ng/mL; AUC (Liver [10]): < 155 ng·h/g; Cmax (Liver [11]): 50 ng/g
12.5,> 24,O=c1[nH]c(=O)n([C@H]2C[C@H](O)[C@@H](COP(=O)(NCc3ccccc3)OCc3cccc(F)c3)O2)cc1F (some centres undefined),241,–
34.7,> 24,O=c1[nH]c(=O)n([C@H]2C[C@H](O)[C@@H](COP(=O)(NCc3ccccc3)OCc3ccccc3F)O2)cc1F (some centres undefined),155,–
53.5,> 24,Cc1ccc(COP(=O)(NCc2ccccc2)OC[C@H]2O[C@@H](n3cc(F)c(=O)[nH]c3=O)C[C@@H]2O)cc1 (some centres undefined),31.7,–
39.1,> 24,O=c1[nH]c(=O)n([C@H]2C[C@H](O)[C@@H](COP(=O)(NCc3ccccc3)OCc3ccc(Br)cc3)O2)cc1F (some centres undefined),107,–
